Data published in ChEMBL document CHEMBL4376883, “Discovery and Optimization of Small Molecules Targeting the Protein-Protein Interaction of Heat Shock Protein 90 (Hsp90) and Cell Division Cycle 37 as Orally Active Inhibitors for the Treatment of Colorectal Cancer” (J Med Chem, 2020).

Key:
Heat shock protein HSP90 = Heat shock protein HSP90 (Homo sapiens, UniProt P07900+P08238); experiment: Inhibition of recombinant full-length HSP90 ATPase activity N-terminal domain (9 to 236 residues) (unknown origin) expressed in Escherichia coli BL21 (DE3) measured after 1 hr by ADP hunter plus assay
[1] = Stability of the compound in mouse plasma assessed as parent compound remaining at 1 uM measured after 10 mins by LC-MS/MS analysis; format: ADME, cell-free; conditions: read-out: Stability
Method in brief: (§1)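 Compound diluted from 10 mM DMSO stock to 1 μM in mouse or human plasma and held at 37 °C in a water bath. Reactions were stopped with acetonitrile at 0, 10, 30, 60 and 90 min. Parent compound was quantified by LC-MS/MS as % remaining.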

[2] = Stability of the compound in human plasma assessed as parent compound remaining at 1 uM measured after 10 mins by LC-MS/MS analysis; format: ADME, cell-free; conditions: read-out: Stability; method in brief: as §1
[3] = Clearance in human liver microsomes at 10 uM preincubated for 5 mins followed by NADPH addition by LC-MS/MS analysis; format: ADME, Microsome; conditions: read-out: CLH
Method in brief: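 Compound at 10 µM preincubated 5 min at 37 °C with human or mouse liver microsomes (0.5 mg/mL) in 100 mM phosphate, pH 7.4. Reaction started with 1 mM NADPH, stopped with cold acetonitrile, centrifuged and analysed by LC-MS/MS.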

[4] = Effect on HSP70 in human HCT116 cells at 10 uM measured up to 48 hrs by Western blot analysis; format: cell-based
Method in brief: (§2)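 HCT116 cells treated with 0, 1, 5 or 10 µM for 24 h, or with 10 µM for 0, 4, 12, 24 or 48 h. Lysates separated by SDS-PAGE and blotted. Membranes blocked in 5% milk, primary antibodies overnight at 4 °C, HRP secondaries, chemiluminescent detection.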

HCT-116 = experiment: Effect on HSP90 expression in human HCT116 cells up to 10 uM measured after 24 hrs by Western blot analysis; format: cell-based; conditions: hct-116, 24 h; method in brief: as §2
[5] = AUC (0 to infinity) in plasma of human HCT116 cells xenografted BALB/c mouse at 80 mg/kg, po administered as single dose by LC-MS/MS analysis; format: ADME, organism-based; parameters: dose 80 mg/kg, time infinity, route oral
Method in brief: (§3)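 Tumour-bearing mice (n = 6 per group) given one oral dose of 80 mg/kg. Blood and tumour collected into heparinized tubes at 0, 0.25, 0.5, 1, 2, 4, 8, 12 and 24 h. Plasma obtained by centrifugation at 3000 rpm for 10 min. Samples stored at -80 °C and quantified by LC-MS/MS.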

[6] = Apparent oral clearance in plasma of human HCT116 cells xenografted BALB/c mouse at 80 mg/kg administered as single dose by LC-MS/MS analysis; format: ADME, organism-based
Method in brief: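 Xenograft mice (n = 6 per group) received a single 80 mg/kg oral dose. Plasma and tumour were sampled over 0–24 h into heparinized tubes and analysed by LC-MS/MS.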

[7] = Cmax in tumor of human HCT116 cells xenografted BALB/c mouse at 80 mg/kg, po administered as single dose by LC-MS/MS analysis; format: ADME, organism-based, Neoplasm; parameters: dose 80 mg/kg, route oral; method in brief: as §3
[8] = AUC (0 to t) in tumor of human HCT116 cells xenografted BALB/c mouse at 80 mg/kg, po administered as single dose by LC-MS/MS analysis; format: ADME, organism-based, Neoplasm; method in brief: as §3
[9] = Half life in plasma of human HCT116 cells xenografted BALB/c mouse at 80 mg/kg administered as single dose by LC-MS/MS analysis

**Q.** Which results are given for `Cc1cc(C)c(S(=O)(=O)N(CC(=O)O)c2ccc(Nc3ccnc(N4CCNCC4)n3)cc2)c(C)c1`?
**A.** IC50 (Heat shock protein HSP90): > 100 µM; remaining at 10 min, 1 µM [1]: 100%; remaining at 10 min, 1 µM [2]: 98%; microsomal CLint at 10 µM [3]: 8.97 µL/min/mg; Activity [4]: Non-Toxic; Activity (HCT-116): Non-Toxic; AUC(0-inf) [5]: 536 µg·h/mL; CL/F [6]: 3.11 mL/min/kg; Cmax [7]: 50000 ng/mL; AUC(0-t) [8]: 132 µg·h/mL; T1/2 [9]: 1.46 h
